Measured values published in ChEMBL document CHEMBL1773058, “Synthesis of 4β-carbamoyl epipodophyllotoxins as potential antitumour agents” (2011).
Active and inactive are the calls of the source. The calls are words filed in the database; no cut-off is given here.

Columns and labels:
[1] = tested on: PC-3; test: Growth inhibition of human PC3 cells after 48 hrs by sulforhodamine B assay; format: functional; conditions: PC-3, 48 h
In short: (§1)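 Cells grown in RPMI-1640 (2 mM glutamine, pH 7.4, 10% FCS, penicillin/streptomycin) at 37 °C, 5% CO2. Subconfluent cells trypsinised, used at >97% viability (trypan blue), plated and grown 24 h, then exposed to test materials 48 h in triplicate. Fixed with TCA at 4 °C for 1 h, stained 30 min with 0.4% SRB in 1% acetic acid, dye solubilised in 10 mM Tris pH 10.4, OD read at 540 nm. GI50 reported.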

[2] = tested on: MCF7; test: Growth inhibition of human MCF7 cells after 48 hrs by sulforhodamine B assay; format: functional; conditions: MCF7, 48 h; in short: as §1
[3] = Growth inhibition of human Gurav cells after 48 hrs by sulforhodamine B assay; format: functional; in short: as §1
[4] = tested on: SiHa; test: Growth inhibition of human SiHa cells after 48 hrs by sulforhodamine B assay; format: functional; in short: as §1
[5] = tested on: HOP-62; test: Growth inhibition of human HOP62 cells after 48 hrs by sulforhodamine B assay; format: functional; conditions: HOP-62, 48 h; in short: as §1
[6] = tested on: COLO 205; test: Growth inhibition of human COLO205 cells after 48 hrs by sulforhodamine B assay; format: functional; conditions: COLO 205, 48 h; in short: as §1
[7] = Growth inhibition of human DWD cells after 48 hrs by sulforhodamine B assay; format: functional; in short: as §1
[8] = tested on: A2780; test: Growth inhibition of human A2780 cells after 48 hrs by sulforhodamine B assay; format: functional; conditions: A2780, 48 h; in short: as §1
[9] = tested on: KB; test: Growth inhibition of human KB cells after 48 hrs by sulforhodamine B assay; format: functional; in short: as §1
[10] = target: DNA topoisomerase 2-alpha (Homo sapiens) (UniProt P11388); test: Inhibition of topoisomerase 2 assessed as inhibition of relaxation of supercoiled pBR322 plasmid DNA at 10 uM to 1 mM by ethidium bromide staining
Sequence of DNA topoisomerase 2-alpha (Homo sapiens) (P11388 whole entry): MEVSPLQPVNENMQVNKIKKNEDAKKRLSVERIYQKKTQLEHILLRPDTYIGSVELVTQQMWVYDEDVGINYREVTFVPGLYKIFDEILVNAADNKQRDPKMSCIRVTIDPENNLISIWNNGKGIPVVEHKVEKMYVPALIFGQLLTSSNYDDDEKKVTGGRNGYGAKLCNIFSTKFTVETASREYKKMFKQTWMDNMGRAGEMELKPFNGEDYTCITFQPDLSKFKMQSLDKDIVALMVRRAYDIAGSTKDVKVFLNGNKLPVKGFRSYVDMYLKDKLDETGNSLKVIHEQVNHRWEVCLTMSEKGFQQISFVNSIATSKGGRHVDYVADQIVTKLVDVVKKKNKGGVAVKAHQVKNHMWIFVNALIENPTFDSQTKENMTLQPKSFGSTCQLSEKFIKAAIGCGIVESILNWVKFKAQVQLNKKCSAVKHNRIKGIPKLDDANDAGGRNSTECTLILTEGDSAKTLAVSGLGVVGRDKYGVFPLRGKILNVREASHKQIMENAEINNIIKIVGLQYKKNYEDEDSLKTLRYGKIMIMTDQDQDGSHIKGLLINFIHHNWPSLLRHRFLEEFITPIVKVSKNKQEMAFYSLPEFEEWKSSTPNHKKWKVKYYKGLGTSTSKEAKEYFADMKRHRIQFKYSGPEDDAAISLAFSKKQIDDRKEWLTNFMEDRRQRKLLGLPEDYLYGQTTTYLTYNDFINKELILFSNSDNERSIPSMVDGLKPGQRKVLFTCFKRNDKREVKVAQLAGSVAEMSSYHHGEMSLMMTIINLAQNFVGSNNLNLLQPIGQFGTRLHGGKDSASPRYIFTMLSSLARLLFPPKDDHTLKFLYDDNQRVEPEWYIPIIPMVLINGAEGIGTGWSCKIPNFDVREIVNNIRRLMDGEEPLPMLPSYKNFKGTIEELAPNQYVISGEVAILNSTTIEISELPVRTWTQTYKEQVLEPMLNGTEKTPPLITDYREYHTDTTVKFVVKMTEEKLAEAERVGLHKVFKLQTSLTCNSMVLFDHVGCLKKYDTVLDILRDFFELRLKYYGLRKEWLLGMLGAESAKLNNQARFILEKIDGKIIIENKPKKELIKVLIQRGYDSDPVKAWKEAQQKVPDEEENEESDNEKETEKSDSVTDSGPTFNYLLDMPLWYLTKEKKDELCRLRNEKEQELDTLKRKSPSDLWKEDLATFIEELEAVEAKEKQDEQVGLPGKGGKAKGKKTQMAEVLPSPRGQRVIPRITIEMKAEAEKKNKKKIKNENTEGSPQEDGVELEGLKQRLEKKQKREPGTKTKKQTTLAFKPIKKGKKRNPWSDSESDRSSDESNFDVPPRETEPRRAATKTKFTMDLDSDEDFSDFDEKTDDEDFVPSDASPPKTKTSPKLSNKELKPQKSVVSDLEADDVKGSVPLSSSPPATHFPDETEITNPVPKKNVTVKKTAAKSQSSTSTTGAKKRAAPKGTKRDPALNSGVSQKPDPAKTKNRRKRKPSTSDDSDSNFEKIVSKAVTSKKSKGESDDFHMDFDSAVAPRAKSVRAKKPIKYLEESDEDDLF
In short: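 Topo II relaxation reaction stopped with 10% SDS, then proteinase K treatment and extraction with chloroform/isoamyl alcohol (24:1). Products resolved on 1% agarose gel in TAE (40 mM Tris-acetate pH 8.0, 1 mM EDTA) and stained with 0.5 µg/ml ethidium bromide.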

[11] = tested on: ZR-75-1; test: Growth inhibition of human ZR-75-1 cells after 48 hrs by sulforhodamine B assay; format: functional; conditions: ZR-75-1, 48 h; in short: as §1
[12] = tested on: A549; test: Growth inhibition of human A549 cells after 48 hrs by sulforhodamine B assay; format: functional; conditions: A549, 48 h; in short: as §1

COc1cc([C@@H]2c3cc4c(cc3[C@@H](OC(=O)NCCc3c[nH]c5ccccc35)[C@H]3COC(=O)[C@H]23)OCO4)cc(OC)c1OC
GI50 [1]: 160 nM
GI50 [2]: 160 nM
GI50 [3]: 120 nM
GI50 [4]: 1800 nM
GI50 [5]: 2100 nM
GI50 [6]: 120 nM
GI50 [7]: < 100 nM
GI50 [8]: 110 nM
GI50 [9]: 180 nM
inhibition [10]: Active
GI50 [11]: 130 nM
GI50 [12]: < 100 nM

CCCNC(=O)O[C@@H]1c2cc3c(cc2[C@@H](c2cc(OC)c(OC)c(OC)c2)[C@H]2C(=O)OC[C@@H]21)OCO3
GI50 [1]: 170 nM
GI50 [2]: 2000 nM
GI50 [3]: 170 nM
GI50 [4]: 1200 nM
GI50 [5]: 160 nM
GI50 [6]: 2700 nM
GI50 [7]: 2000 nM
GI50 [8]: 190 nM
GI50 [9]: 2100 nM
GI50 [11]: 190 nM
GI50 [12]: < 100 nM

O=c1[nH]cc(F)c(=O)[nH]1 [FLUOROURACIL]
GI50 [1]: 12000 nM
GI50 [2]: 2800 nM
GI50 [3]: 3100 nM
GI50 [4]: 6300 nM
GI50 [5]: 4100 nM
GI50 [6]: 2800 nM
GI50 [7]: 6100 nM
GI50 [8]: 3500 nM
GI50 [9]: 5200 nM
GI50 [11]: 2300 nM
GI50 [12]: 2400 nM

COc1cc([C@@H]2c3cc4c(cc3[C@@H](OC(=O)NCC3CC3)[C@H]3COC(=O)[C@H]23)OCO4)cc(OC)c1OC
GI50 [1]: 2300 nM
GI50 [2]: 2300 nM
GI50 [3]: 180 nM
GI50 [4]: 2300 nM
GI50 [5]: 2500 nM
GI50 [6]: 2500 nM
GI50 [7]: 2000 nM
GI50 [8]: 2000 nM
GI50 [9]: 2400 nM
GI50 [11]: 190 nM
GI50 [12]: < 100 nM

COc1cc([C@@H]2c3cc4c(cc3[C@@H](OC(=O)N3CCOCC3)[C@H]3COC(=O)[C@H]23)OCO4)cc(OC)c1OC
GI50 [1]: 160 nM
GI50 [2]: 160 nM
GI50 [3]: 140 nM
GI50 [4]: 1400 nM
GI50 [5]: 130 nM
GI50 [6]: 2700 nM
GI50 [7]: < 100 nM
GI50 [8]: 130 nM
GI50 [9]: 120 nM
inhibition [10]: Active
GI50 [11]: 140 nM
GI50 [12]: < 100 nM

COc1cc([C@@H]2c3cc4c(cc3[C@@H](OC(=O)NCc3ccc(C(F)(F)F)cc3)[C@H]3COC(=O)[C@H]23)OCO4)cc(OC)c1OC
GI50 [1]: 2100 nM
GI50 [2]: 180 nM
GI50 [3]: 190 nM
GI50 [4]: 2000 nM
GI50 [5]: 2300 nM
GI50 [6]: 150 nM
GI50 [7]: 2000 nM
GI50 [8]: 180 nM
GI50 [9]: 180 nM
GI50 [11]: 160 nM
GI50 [12]: < 100 nM

COc1cc([C@@H]2c3cc4c(cc3[C@@H](O[C@@H]3O[C@@H]5CO[C@@H](C)O[C@H]5[C@H](O)[C@H]3O)[C@H]3COC(=O)[C@H]23)OCO4)cc(OC)c1O [ETOPOSIDE]
GI50 [1]: 2600 nM
GI50 [2]: 2100 nM
GI50 [3]: 500 nM
GI50 [4]: 3100 nM
GI50 [5]: 800 nM
GI50 [6]: 130 nM
GI50 [7]: 600 nM
GI50 [8]: 1300 nM
GI50 [9]: 300 nM
GI50 [11]: 200 nM
GI50 [12]: 3080 nM

COc1cc([C@@H]2c3cc4c(cc3[C@@H](OC(=O)NC(C)C)[C@H]3COC(=O)[C@H]23)OCO4)cc(OC)c1OC
GI50 [1]: 190 nM
GI50 [2]: 190 nM
GI50 [3]: 160 nM
GI50 [4]: 190 nM
GI50 [5]: 2100 nM
GI50 [6]: 2700 nM
GI50 [7]: < 100 nM
GI50 [8]: 140 nM
GI50 [9]: 180 nM
GI50 [11]: 150 nM
GI50 [12]: < 100 nM

C#CCNC(=O)O[C@@H]1c2cc3c(cc2[C@@H](c2cc(OC)c(OC)c(OC)c2)[C@H]2C(=O)OC[C@@H]21)OCO3
GI50 [1]: 160 nM
GI50 [2]: 190 nM
GI50 [3]: 140 nM
GI50 [4]: 1900 nM
GI50 [5]: 140 nM
GI50 [6]: 2700 nM
GI50 [7]: < 100 nM
GI50 [8]: 160 nM
GI50 [9]: 170 nM
GI50 [11]: 140 nM
GI50 [12]: < 100 nM

COCCNC(=O)O[C@@H]1c2cc3c(cc2[C@@H](c2cc(OC)c(OC)c(OC)c2)[C@H]2C(=O)OC[C@@H]21)OCO3
GI50 [1]: 160 nM
GI50 [2]: 150 nM
GI50 [3]: 140 nM
GI50 [4]: 2400 nM
GI50 [5]: 120 nM
GI50 [6]: 2200 nM
GI50 [7]: < 100 nM
GI50 [8]: 150 nM
GI50 [9]: 150 nM
GI50 [11]: < 100 nM
GI50 [12]: < 100 nM

COc1cc([C@@H]2c3cc4c(cc3[C@@H](OC(=O)NCCN(C)C)[C@H]3COC(=O)[C@H]23)OCO4)cc(OC)c1OC
GI50 [1]: 150 nM
GI50 [2]: 110 nM
GI50 [3]: 150 nM
GI50 [4]: 2100 nM
GI50 [5]: 120 nM
GI50 [6]: 2100 nM
GI50 [7]: < 100 nM
GI50 [8]: 120 nM
GI50 [9]: 160 nM
GI50 [11]: < 100 nM
GI50 [12]: < 100 nM

COc1cc([C@@H]2c3cc4c(cc3[C@@H](OC(=O)N(C)C)[C@H]3COC(=O)[C@H]23)OCO4)cc(OC)c1OC
GI50 [1]: 150 nM
GI50 [2]: 160 nM
GI50 [3]: 170 nM
GI50 [4]: 2100 nM
GI50 [5]: 130 nM
GI50 [6]: 2100 nM
GI50 [7]: < 100 nM
GI50 [8]: 180 nM
GI50 [9]: 180 nM
GI50 [11]: 120 nM
GI50 [12]: < 100 nM
